Bioassay records deposited in PubChem BioAssay by SRMLSC.
HUVEC prolif 384: inhibitors of human endothelial cell proliferation; HUVEC proliferation, CellTiter-Glo luminescence, 72 h; hits give low values; hit rate 1.1% among 86,000; viability, % at 10 µM (by protocol);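 active = viability at or below 30%; inactive = viability above 30%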;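 note: 100% = median luminescence of DMSO-only cell control wells on each plate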
H69AR growth 86K: growth inhibitors of human H69AR lung tumor cells | H69AR lung tumor viability, ATP luminescence, 72 h; hits give low values | viability, % at 10 µM | hit rate 6% among 85,000;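 active = viability at or below 40%; inactive = viability above 40%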;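 note: multidrug resistant small cell line overexpressing MRP-1 efflux transporter; 100% = mean luminescence of untreated control wells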
HCT116 PTEN-null: growth suppressors of cells with PTEN tumor suppressor deletion | HCT116 PTEN-null viability, CellTiter-Glo, 60 h; hits give low values | viability, % at 10 µM | hit rate 1.2% among 140,000 | AID 827;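 active = viability at or below a set limit, 4 SD under the median of all tested compounds, cut at about 3.7% in these data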;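 note: PTEN knockout HCT116 line with beta catenin targeted HCT116 as companion control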
Fibroblast inh: blocks proliferation of human lung fibroblasts. LL 47 human lung fibroblast viability, ATP luminescence; hits give low values. viability, % at 10 µM. hit rate 1.1% among 85,000. AID 719;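 active = viability at or below 50% in the single dose screen; inactive = viability above 50%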;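 note: compound exposure lasted 72 h before the ATP readout; 100% = median luminescence of untreated cell-only wells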
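Assay system: human lung fibroblast line LL 47, low passage. Input: 1,150 fibroblasts seeded per well. Times: overnight cell rest, 72 h compound treatment at 37 °C. Evaluation: % viability of median cell-only signal. Technique: luminescent ATP detection, CellTiter-Glo. Control set: cell-only wells, no compound.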
HCT116 bCat-KO: beta-catenin-lacking colon tumor cell growth suppression; HCT116 beta-catenin knockout viability, CellTiter-Glo, 60 h; hits give low values; viability, % at 10 µM; hit rate 1.5% among 140,000; AID 818;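 active = viability at or under a set limit, the compound median less 4 SD, cut at about 6% in these data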;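 note: 0% = Hyamine 1622 control at 20 µM and 100% = untreated cell control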
* marks the source's active call; other numbers are inactive results; · = no result shown. The full list was thinned out, with hits kept by preference.

SMILES	HUVEC prolif 384	H69AR growth 86K	HCT116 PTEN-null	Fibroblast inh	HCT116 bCat-KO
COc1ccc(C(=O)NCS(=O)(=O)c2ccc(C)cc2)cc1	93	94	104	98	100
O=C(CNC(=O)c1ccc(Br)o1)Nc1cccc(-c2cnc3ccccc3n2)c1	83	25*	85	98	81
CCc1cccc2c(/C=N/NC(=O)c3cccc(S(=O)(=O)Nc4ccccc4Cl)c3)c[nH]c12	·	·	86	·	100
O=C1/C(=N/n2cnnc2)c2ccccc2N1Cc1ccccc1	70	17*	22	92	13
COc1ccc(CC(=O)Nc2ccccc2C(=O)N2CCOCC2)cc1	·	·	91	·	87
CCCCCSc1nc(N2CCOCC2)c2c(c1C#N)CC(C)(C)OC2	91	33*	69	83	80
CN1CCN(C(=O)c2ccc(COc3ccc(Cl)cc3Cl)cc2)CC1	13*	75	77	86	78
Cc1cc(C)nc(N(C#N)Cc2cccc3ccccc23)n1	96	74	93	88	96
O=c1[nH]cc(COCc2ccccc2)c(=O)[nH]1	84	111	4	100	2.6*
CC1=C(C(=O)Nc2ccccc2C)C(c2ccc(C)o2)n2c(s/c(=C/c3ccccc3)c2=O)=N1 (stereo not drawn)	66	42	46	75	1.1*
Cc1ccc(S(=O)(=O)c2c(N)n(CCCO)c3nc4ccccc4nc23)cc1	87	83	81	96	87
COc1ccc(NC(=O)c2cc(S(=O)(=O)N(Cc3ccccc3)c3ccccc3)ccc2Cl)cn1	·	·	64	·	67
CCOc1ccc(C(=O)Nc2cc(S(=O)(=O)Nc3ccccc3Cl)ccc2N2CCOCC2)cc1	·	·	84	·	80
COC(=O)c1ccccc1NS(=O)(=O)c1ccc2c3c(cccc13)C(=O)N2	97	83	·	90	·
CCOc1ccc(OCC)c(NC(=O)CN2CCN(c3cccc(C)c3)CC2)c1	106	71	93	98	88
COC(=O)c1ccc(C(=O)OC)c(-n2c(=O)c3ccccc3c3ccccc3c2=O)c1	·	·	101	·	95
COc1cc(C(=O)Nc2cc(-c3nc4cc(C)ccc4o3)ccc2C)cc(OC)c1OC	43	30*	88	58	97
O=C1c2ccccc2C(=O)C1c1nccc2ccccc12	·	·	8	·	5.0*
CC(NC(=O)CSc1nc2c(c(C(F)(F)F)n1)CCc1ccccc1-2)c1ccccc1 (stereo not drawn)	97	84	72	105	75
CCCc1cc2c(=O)n(NC(=O)c3nn(C)cc3[N+](=O)[O-])c(C)nc2s1	·	·	109	·	93
C=C(C)CN1CCN(S(=O)(=O)c2ccc(C)c(N(C)S(=O)(=O)c3ccc(C)cc3)c2C)CC1	·	·	66	·	70
CCN(CC)C(=O)C[n+]1cccc(C(N)=O)c1	·	·	99	·	84
CC1CCCC/C1=N\NS(=O)(=O)c1ccc(Br)cc1 (stereo not drawn)	101	97	112	98	110
COc1ccc(NC(=O)CN(c2cc(C)cc(C)c2)S(=O)(=O)c2c(C)noc2C)cc1	85	90	79	91	83
COC(=O)C(C(=O)Nc1ccc(OC)cc1)C1CCCCCC1 (stereo not drawn)	75	21*	49	83	43
SMILES	HUVEC prolif 384	H69AR growth 86K	HCT116 PTEN-null	Fibroblast inh	HCT116 bCat-KO
COc1ccc(C(=O)C(CN2CCOCC2)c2ccccc2)cc1F (stereo not drawn)	40	1.9*	1.3*	15*	1.6*
O=C(/C=C/c1ccco1)NC(=S)NNC(=O)c1ccco1	28*	62	62	92	60
CN(C)CCCN(C(=O)c1sc2ccccc2c1Cl)c1nc2ccc(F)cc2s1	·	·	98	·	102
CCOc1ccccc1NC(=S)N(Cc1cc2ccc(C)cc2[nH]c1=O)CC1CCCN1CC (stereo not drawn)	·	·	1.2*	·	2.5*
Cc1cc(OCc2nc(-c3ccc(NC(=O)c4cccnc4)cc3)no2)ccc1Cl	·	·	70	·	52
COc1ccc(CNC(=O)Cn2cc(C(F)(F)F)ccc2=O)cc1	·	·	92	·	87
O=C(NNC(=S)Nc1ccccc1)c1ccco1	·	·	98	·	95
Cc1ccc2[nH]c(C)c(CCNC(=O)C3CCCCC3C(=O)OCC(F)(F)F)c2c1 (stereo not drawn)	·	·	96	·	88
CCOC(=O)COc1ccc(/C=C/[N+](=O)[O-])c(OCC(=O)OCC)c1	·	·	1.9*	·	4.0*
